Results taken from ChEMBL document CHEMBL4334471, “Discovery of 1,8-disubstituted-[1,2,3]triazolo[4,5-c]quinoline derivatives as a new class of Hippo signaling pathway inhibitors” (Bioorg Med Chem Lett, 2019).
Activity calls are given as the source filed them. The calls are words filed in the database; no cut-off is given here.

Each compound was assayed on A549 (assay: Inhibition of hippo signalling protein in human A549 cells cotransfected with CTGF promoter-driven firefly luciferase and CMV promoter-driven renilla luciferase gene incubated for 24 hrs by dual-luciferase gene assay).
Format: cell-based
In short: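 Dual-luciferase reporter read-out in A549-CTGF cells after 24 h culture with compound. Firefly luciferase is expressed relative to DMSO-treated cells, set as 1. Screening used 10 µM. Values are mean ± SEM of three independent experiments.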
With `CN1C(=O)c2sccc2N(C)c2nc(Nc3ccc(S(N)(=O)=O)cc3)ncc21` the inhibition was “Dose-dependent effect”.

These compounds were tested on A549 (assay: Inhibition of hippo signalling protein in human A549 cells assessed as increase in CTGF mRNA expression level at 10 uM incubated for 24 hrs by qRT-PCR analysis).
Format: cell-based
In short: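 A549-CTGF cells were exposed to compound or 0.1% DMSO for 24 h before total RNA extraction. Endogenous CTGF mRNA was quantified by real-time PCR. Data were mean ± SEM (n=4) and compared by Student's t-test.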
`CN1C(=O)c2sccc2N(C)c2nc(Nc3ccc(S(N)(=O)=O)cc3)ncc21` was tested, and the inhibition was “Active”.

What follows are compounds tested against Transcriptional coactivator YAP1 (Homo sapiens) (UniProt P46937) (assay: Induction of YAP nuclear translocation in human A549 cells at 10 uM incubated for 8 hrs by immunofluorescence based confocal microscopy).
Chain of Transcriptional coactivator YAP1 (Homo sapiens) (P46937 whole entry): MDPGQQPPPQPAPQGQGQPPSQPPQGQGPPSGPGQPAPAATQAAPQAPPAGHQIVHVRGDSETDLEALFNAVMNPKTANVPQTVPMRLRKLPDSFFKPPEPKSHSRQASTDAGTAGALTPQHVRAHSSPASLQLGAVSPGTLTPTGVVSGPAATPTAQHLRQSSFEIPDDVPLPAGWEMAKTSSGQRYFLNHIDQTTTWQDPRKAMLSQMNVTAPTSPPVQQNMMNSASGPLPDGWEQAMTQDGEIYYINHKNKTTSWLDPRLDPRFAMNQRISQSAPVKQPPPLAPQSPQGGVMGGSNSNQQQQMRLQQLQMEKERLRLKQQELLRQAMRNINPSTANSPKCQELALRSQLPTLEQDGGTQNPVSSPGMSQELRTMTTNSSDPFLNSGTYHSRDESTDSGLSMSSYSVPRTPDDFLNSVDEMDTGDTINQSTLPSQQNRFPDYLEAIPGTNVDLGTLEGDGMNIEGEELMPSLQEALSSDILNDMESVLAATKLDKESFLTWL
Format: cell-based
In short: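 A549-CTGF reporter cells were treated for 8 h at 10 µM, with 0.1% DMSO as vehicle control. Cells were then fixed, permeabilized and probed with anti-YAP antibody. DAPI stained the nuclei, and YAP localization was imaged by immunofluorescence.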
With `CN1C(=O)c2sccc2N(C)c2nc(Nc3ccc(S(N)(=O)=O)cc3)ncc21` the Activity was “Active”.

What follows are compounds tested on A549 (assay: Inhibition of hippo signalling protein in human A549 cells cotransfected with CTGF promoter-driven firefly luciferase and CMV promoter-driven renilla luciferase gene assessed as increase in CTGF expression at 10 uM incubated for 24 hrs by dual-luciferase gene assay relative to control).
`C[C@@H](c1ccccc1)n1nnc2cnc3ccc(-c4ccccc4)cc3c21` was tested, and the fold change (FC) was 1.43.
Work on `COc1cccc([C@H](C)n2nnc3cnc4ccc(-c5cnc6[nH]ccc6c5)cc4c32)c1` yielded a fold change (FC) of 3.13.
With `C[C@@H](c1ccccc1)n1nnc2cnc3ccc(-c4ccc(N)cc4)cc3c21` the fold change (FC) was 2.24.
With `C[C@@H](c1ccccc1)n1nnc2cnc3ccc(-c4ccc(N)c(Cl)c4)cc3c21` the fold change (FC) was 1.73.
With `C[C@@H](c1ccc(F)cc1)n1nnc2cnc3ccc(-c4cnc5[nH]ccc5c4)cc3c21` the fold change (FC) was 6.51.
`CC(C)n1nnc2cnc3ccc(-c4cnc5[nH]ccc5c4)cc3c21` was tested, and the fold change (FC) was 3.38.
For `C[C@H](c1cccc(F)c1)n1nnc2cnc3ccc(-c4cnc5[nH]ccc5c4)cc3c21`, the fold change (FC) was 2.1.
In the case of `C[C@@H](c1ccccc1)n1nnc2cnc3ccc(-c4ccnc(N)c4)cc3c21`, the fold change (FC) was 2.01.
`C[C@@H](c1ccccc1)n1nnc2cnc3ccc(-c4ccnc5[nH]ccc45)cc3c21` was tested, and the fold change (FC) was 0.549.
`C[C@@H](c1ccccc1)n1nnc2cnc3ccc(-c4cnc(N)nc4)cc3c21` was tested, and the fold change (FC) was 3.49.
In the case of `C[C@@H](c1cccc(F)c1)n1nnc2cnc3ccc(-c4cnc5[nH]ccc5c4)cc3c21`, the fold change (FC) was 4.91.
With `C[C@@H](c1ccccc1)n1nnc2cnc3ccc(-c4ccc(N(C)C)nc4)cc3c21` the fold change (FC) was 1.19.
In the case of `C[C@@H](c1ccccc1)n1nnc2cnc3ccc(-c4ccc5[nH]ccc5c4)cc3c21`, the fold change (FC) was 4.6.
In the case of `COc1ccc(-c2ccc3ncc4nnn([C@@H](C)c5ccccc5)c4c3c2)cn1`, the fold change (FC) was 0.996.
Work on `C[C@@H](c1ccccc1)n1nnc2cnc3ccc(-c4ccc(N)nc4)cc3c21` yielded a fold change (FC) of 9.09.
With `C[C@@H](c1ccccc1)n1nnc2cnc3ccc(-c4ccc(Cl)nc4)cc3c21` the fold change (FC) was 1.24.
Work on `Cn1nnc2cnc3ccc(-c4cnc5[nH]ccc5c4)cc3c21` yielded a fold change (FC) of 0.55.
`COc1cccc([C@@H](C)n2nnc3cnc4ccc(-c5cnc6[nH]ccc6c5)cc4c32)c1` gave a fold change (FC) of 2.22.
In the case of `C[C@H](c1ccccc1)n1nnc2cnc3ccc(-c4cnc5[nH]ccc5c4)cc3c21`, the fold change (FC) was 8.1.
Compound `CN1C(=O)c2sccc2N(C)c2nc(Nc3ccc(S(N)(=O)=O)cc3)ncc21` has a fold change (FC) of 4.92.
Compound `C[C@@H](c1ccccc1)n1nnc2cnc3ccc(-c4ccc(N5CCOCC5)nc4)cc3c21` has a fold change (FC) of 1.06.
`C[C@@H](c1ccccc1)n1nnc2cnc3ccc(-c4ccc(C#N)nc4)cc3c21` was tested, and the fold change (FC) was 1.94.
In the case of `CC[C@H](c1ccccc1)n1nnc2cnc3ccc(-c4cnc5[nH]ccc5c4)cc3c21`, the fold change (FC) was 3.72.
Work on `CC[C@@H](c1ccccc1)n1nnc2cnc3ccc(-c4cnc5[nH]ccc5c4)cc3c21` yielded a fold change (FC) of 8.06.
`Fc1ccc(-n2nnc3cnc4ccc(-c5cnc6[nH]ccc6c5)cc4c32)cc1` gave a fold change (FC) of 3.44.
Compound `C[C@H](c1ccc(F)cc1)n1nnc2cnc3ccc(-c4cnc5[nH]ccc5c4)cc3c21` has a fold change (FC) of 4.92.
For `Fc1ccc(Cn2nnc3cnc4ccc(-c5cnc6[nH]ccc6c5)cc4c32)cc1`, the fold change (FC) was 3.87.
With `C[C@@H](c1ccccc1)n1nnc2cnc3ccc(-c4c[nH]c5ncccc45)cc3c21` the fold change (FC) was 1.11.
